Measurements: ChEMBL document CHEMBL4359873, “Benzothienoquinazolinones as new multi-target scaffolds: Dual inhibition of human Topoisomerase I and tubulin polymerization” (Eur J Med Chem, 2019)
Active and inactive are the calls of the source. No cut-off for these calls is given here.

How the values were obtained:
[1] = system: MDA-MB-231; experiment: Antiproliferative activity against triple negative human MDA-MB-231 cells assessed as reduction in cell viability after 72 hrs by MTT assay; type: functional, cell-based; conditions: MDA-MB-231, 72 h
How it was run: (§1)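 Cells seeded, grown 24 h in full medium, then serum-starved 24 h before compound exposure. Six concentrations (0.1, 1, 10, 20, 40, 100 µM) tested in triplicate; MTT absorbance read at 570 nm; results as % of basal, IC50 calculated. Means ± standard deviations. MCF-7 in DMEM-F12 with 5% NCS, MDA-MB-231 with 5% FBS, MCF-10A with 5% horse serum plus hEGF, insulin, hydrocortisone, cholera enterotoxin; 37 °C, 5% CO2.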

[2] = system: MCF7; experiment: Antiproliferative activity against ER-alpha positive human MCF7 cells assessed as reduction in cell viability after 72 hrs by MTT assay; type: functional, cell-based; conditions: MCF7, 72 h; how it was run: as §1
[3] = system: MCF-10A; experiment: Cytotoxicity against human MCF10A cells assessed as reduction in cell viability after 72 hrs by MTT assay; type: cell-based; how it was run: as §1
[4] = target: T1, Tubulin (Bos taurus) (UniProt Q6B856+Q862L2+Q862F3); experiment: Inhibition of bovine tubulin at 10 uM assessed as tubulin heterodimers assembly to form microtubule by measuring OD at 350nm in presence of GTP measured every 30 secs for 90 mins by turbidimetric assay; type: protein assay
How it was run: (§2)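 Kit-based assay: 60 µM tubulin in 1x PB-GTP with compound at 10 µM final (DMSO vehicle control), 37 °C, 10 s shaking before each reading. Turbidity read at 350 nm every 30 s for 90 min. Paclitaxel and Vinblastine at 10 µM final as stabilizing and destabilizing references.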

[5] = target: T2, DNA topoisomerase 1 (Homo sapiens) (UniProt P11387); experiment: Inhibition of recombinant human topoisomerase 1 mediated DNA relaxation assessed as uncleaved plasmid DNA at 50 uM using supercoiled pHOT1 plasmid as substrate after 1 hr by ethidium bromide staining based agarose gel electrophoresis
T2 sequence (whole entry): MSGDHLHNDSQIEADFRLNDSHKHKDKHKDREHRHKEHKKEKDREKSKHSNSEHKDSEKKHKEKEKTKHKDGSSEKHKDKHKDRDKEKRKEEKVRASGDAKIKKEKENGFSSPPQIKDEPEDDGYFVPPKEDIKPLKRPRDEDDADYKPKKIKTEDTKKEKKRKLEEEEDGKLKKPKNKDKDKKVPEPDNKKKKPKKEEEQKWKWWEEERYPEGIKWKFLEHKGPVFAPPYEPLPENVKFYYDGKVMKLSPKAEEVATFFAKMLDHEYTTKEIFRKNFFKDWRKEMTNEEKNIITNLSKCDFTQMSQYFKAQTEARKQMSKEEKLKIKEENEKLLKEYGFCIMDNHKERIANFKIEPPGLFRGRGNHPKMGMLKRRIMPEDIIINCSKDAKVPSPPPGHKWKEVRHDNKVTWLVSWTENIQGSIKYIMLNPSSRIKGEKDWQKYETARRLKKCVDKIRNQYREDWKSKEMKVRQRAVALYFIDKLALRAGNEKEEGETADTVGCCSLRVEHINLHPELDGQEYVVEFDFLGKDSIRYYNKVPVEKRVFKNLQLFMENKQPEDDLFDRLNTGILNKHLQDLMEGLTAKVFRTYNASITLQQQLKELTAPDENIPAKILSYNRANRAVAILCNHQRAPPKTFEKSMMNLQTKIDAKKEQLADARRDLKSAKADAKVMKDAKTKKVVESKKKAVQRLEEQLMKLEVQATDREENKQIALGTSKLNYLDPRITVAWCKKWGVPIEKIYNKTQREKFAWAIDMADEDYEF
How it was run: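 Relaxation in 20 µL: 0.25 µg supercoiled pHOT1 in TE buffer, 2 units recombinant hTopo I, compound at 50 µM final, 1 h at 37 °C. Run on 1% agarose in 1x TAE without EB, then stained 30 min with EB (0.5 µg/mL), washed 15 min in water, viewed under UV. Three repeats.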

[6] = target: DNA topoisomerase 2-alpha (Homo sapiens) (UniProt P11388); experiment: Inhibition of human topoisomerase 2 mediated decatenation at 50 uM using kinetoplast DNA as susbtrate after 1 hr by ethidium bromide staining based agarose gel electrophoresis
How it was run: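 Decatenation in 20 µL with 0.2 µg kinetoplast DNA and 3 units hTopo II; compounds at 50 µM, 1 h at 37 °C.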

[7] = target: DNA topoisomerase 2-alpha (Homo sapiens) (UniProt P11388); experiment: Inhibition of human topoisomerase 2 mediated decatenation up to 100 uM using kinetoplast DNA as susbtrate after 1 hr by ethidium bromide staining based agarose gel electrophoresis
[8] = target: T1, Tubulin (Bos taurus); experiment: Inhibition of bovine tubulin assessed as decrease in tubulin polymerization gradually followed by steady state decrease measured after 30 mins by turbidimetric assay; type: protein assay; how it was run: as §2
[9] = target: T1, Tubulin (Bos taurus); experiment: Inhibition of bovine tubulin assessed as decrease in tubulin polymerization gradually followed by steady state decrease measured after 15 mins by turbidimetric assay; type: protein assay; how it was run: as §2

Sequence of DNA topoisomerase 2-alpha (Homo sapiens) (P11388 whole entry): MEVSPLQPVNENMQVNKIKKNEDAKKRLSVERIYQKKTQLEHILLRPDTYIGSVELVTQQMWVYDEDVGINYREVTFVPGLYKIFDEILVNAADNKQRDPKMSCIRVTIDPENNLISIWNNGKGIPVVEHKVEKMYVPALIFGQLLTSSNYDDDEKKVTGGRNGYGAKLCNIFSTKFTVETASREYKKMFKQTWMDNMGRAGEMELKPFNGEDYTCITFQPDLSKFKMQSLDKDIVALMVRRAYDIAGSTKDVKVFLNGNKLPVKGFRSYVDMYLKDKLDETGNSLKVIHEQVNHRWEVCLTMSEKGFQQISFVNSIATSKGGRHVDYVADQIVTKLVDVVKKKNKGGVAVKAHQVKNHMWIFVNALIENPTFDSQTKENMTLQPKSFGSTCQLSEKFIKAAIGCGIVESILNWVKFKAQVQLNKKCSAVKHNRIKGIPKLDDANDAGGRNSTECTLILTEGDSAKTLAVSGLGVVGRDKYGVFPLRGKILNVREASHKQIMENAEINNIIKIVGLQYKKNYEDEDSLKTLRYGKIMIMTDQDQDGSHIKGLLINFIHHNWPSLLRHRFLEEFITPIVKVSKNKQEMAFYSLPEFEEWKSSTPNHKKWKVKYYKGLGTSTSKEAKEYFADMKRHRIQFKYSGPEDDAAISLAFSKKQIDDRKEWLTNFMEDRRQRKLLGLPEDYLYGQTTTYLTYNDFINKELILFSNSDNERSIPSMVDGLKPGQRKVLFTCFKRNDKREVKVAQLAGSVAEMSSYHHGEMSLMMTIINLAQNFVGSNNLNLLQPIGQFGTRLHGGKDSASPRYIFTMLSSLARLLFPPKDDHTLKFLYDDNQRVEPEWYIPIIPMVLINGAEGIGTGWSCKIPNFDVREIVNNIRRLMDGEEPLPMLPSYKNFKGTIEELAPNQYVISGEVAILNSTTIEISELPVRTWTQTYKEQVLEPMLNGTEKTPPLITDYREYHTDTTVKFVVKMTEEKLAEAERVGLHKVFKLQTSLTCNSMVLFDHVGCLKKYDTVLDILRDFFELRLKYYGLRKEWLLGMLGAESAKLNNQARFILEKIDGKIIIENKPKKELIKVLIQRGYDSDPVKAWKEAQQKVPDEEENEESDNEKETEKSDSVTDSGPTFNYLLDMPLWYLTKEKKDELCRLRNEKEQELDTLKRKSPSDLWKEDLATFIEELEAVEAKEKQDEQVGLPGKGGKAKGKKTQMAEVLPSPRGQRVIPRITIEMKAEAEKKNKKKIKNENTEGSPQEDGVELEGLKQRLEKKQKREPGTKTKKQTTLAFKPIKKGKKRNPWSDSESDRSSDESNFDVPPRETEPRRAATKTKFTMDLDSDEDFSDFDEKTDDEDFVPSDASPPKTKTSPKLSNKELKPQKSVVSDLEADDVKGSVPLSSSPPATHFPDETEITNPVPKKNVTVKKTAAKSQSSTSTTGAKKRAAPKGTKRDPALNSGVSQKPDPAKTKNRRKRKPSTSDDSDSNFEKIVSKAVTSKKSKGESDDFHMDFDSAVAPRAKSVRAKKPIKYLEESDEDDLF

| Structure (SMILES) | IC50 [1] | IC50 [2] | IC50 [3] | OD [4] | inhibition [5] | inhibition [6] | inhibition [7] | inhibition [8] | inhibition [9] |
| --- | --- | --- | --- | --- | --- | --- | --- | --- | --- |
| CCCCNc1nc2ccc3c4ccccc4sc3c2c(=O)[nH]1 | 38.9 µM | 74.5 µM | > 100 µM |  |  |  |  |  |  |
| CC[C@]1(O)C[C@@H]2CN(CCc3c([nH]c4ccccc34)[C@@](C(=O)OC)(c3cc4c(cc3OC)N(C)[C@H]3[C@@](O)(C(=O)OC)[C@H](OC(C)=O)[C@]5(CC)C=CCN6CC[C@]43[C@@H]65)C2)C1 [VINBLASTINE] |  | 15 µM | 25.9 µM | 0.2 |  |  |  |  |  |
| CC(=O)O[C@H]1C(=O)[C@@]2(C)[C@H]([C@H](OC(=O)c3ccccc3)[C@]3(O)C[C@H](OC(=O)[C@H](O)[C@@H](NC(=O)c4ccccc4)c4ccccc4)C(C)=C1C3(C)C)[C@]1(OC(C)=O)CO[C@@H]1C[C@@H]2O |  |  |  | 0.52 |  |  |  |  |  |
| Cc1c2ccncc2c(C)c2c1[nH]c1ccccc12 [ELLIPTECINE] | 1.85 µM |  | 1.2 µM |  | Active |  |  |  |  |
| CCCCCN(CCCCC)c1nc2ccc3c4ccccc4sc3c2c(=O)[nH]1 | 42.4 µM | 75.2 µM | > 100 µM |  |  |  |  |  |  |
| CCCN(CCC)c1nc2ccc3c4ccccc4sc3c2c(=O)[nH]1 | 4.69 µM | 42 µM | > 100 µM | 0.26 |  | inactive | inactive | Active |  |
| O=c1[nH]c(NC2CCCC2)nc2ccc3c4ccccc4sc3c12 | 5.59 µM | 45.6 µM | > 100 µM |  |  |  |  |  |  |
| CCCNc1nc2ccc3c4ccccc4sc3c2c(=O)[nH]1 | 3.88 µM | 40.7 µM | > 100 µM | 0.24 | Active | inactive | inactive |  | Active |
| O=c1[nH]c(N2CCOCC2)nc2ccc3c4ccccc4sc3c12 | 9.43 µM | 21.2 µM | > 100 µM |  |  |  |  |  |  |
